Among the data in ChEMBL document CHEMBL4033615, “Protoxenicins A and B, Cytotoxic Long-Chain Acylated Xenicanes from the Soft Coral Protodendron repens” (2017) are GI50, TGI and CC50 values, retold here.

SMILES strings stand for the structures.

What all share (type): functional
What all share (conditions): for CC50: read-out: LC50 (the source's name)

One assay has as its system HT-29. Description: Cytotoxic activity against human HT-29 cells. The essentials: (§1)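 Human tumour lines (A-549 lung carcinoma, MDA-MB-231 breast adenocarcinoma, HT-29 colorectal carcinoma) exposed to test agent. Growth measured against untreated control cells. Survival estimated with the NCI algorithm, yielding three dose–response parameters: GI50 (50% growth inhibition), TGI (total growth inhibition) and LC50 (50% cell death).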

Another assay relates to MDA-MB-231. Description: Cytotoxic activity against human MDA-MB-231 cells. The method, boiled down: as §1
The next assay concerns A549. The assay can be described thus: Cytotoxic activity against human A549 cells. The essentials: as §1

For `C=C1[C@@H]2[C@@H](OC(C)=O)OC=C([C@@H](OC(C)=O)[C@H](C=C(C)C)OC(=O)CCCCCCCCC)[C@H]2CC/C(C)=C/[C@@H](O)[C@H]1O`, in the assay on HT-29, the GI50 – broadly, the concentration that inhibits growth by half – turned out to be 1.7 µM; the TGI (usually the concentration giving total growth inhibition) turned out to be 5.2 µM; the CC50 amounted to 10.4 µM. In the assay with MDA-MB-231, the GI50 amounted to 6.3 µM, the TGI was 9.7 µM and the CC50 was 12.9 µM. In the assay on A549, growth was halved (GI50) at 6.1 µM, net growth stopped (TGI) at 10.1 µM and the CC50 was 13.3 µM.

`C=C1[C@@H]2[C@@H](OC(C)=O)OC=C([C@@H](OC(C)=O)[C@@H](OC(=O)CCCCCCCCC)[C@H]3OC3(C)C)[C@H]2CC[C@](C)(O)[C@@H]2O[C@@H]2[C@H]1O`: in the assay on HT-29, it took 0.6 µM to inhibit growth by half (GI50), total growth inhibition (TGI) required 1.2 µM and the CC50 came out at 2.2 µM. In addition, in the assay with MDA-MB-231, the GI50 is 2.1 µM, the TGI came to 2.8 µM and the CC50 was 3.8 µM. In the assay with A549, growth was halved (GI50) at 1.1 µM, net growth stopped (TGI) at 1.4 µM and the CC50 is 1.8 µM.

Turning to `COc1cccc2c1C(=O)c1c(O)c3c(c(O)c1C2=O)C[C@@](O)(C(=O)CO)C[C@@H]3O[C@H]1C[C@H](N)[C@H](O)[C@H](C)O1` [DOXORUBICIN], in the assay with HT-29, the GI50 came to 0.3 µM, total growth inhibition (TGI) required 0.9 µM and the CC50 was more than 17.2 µM. Moreover, in the assay with MDA-MB-231, the 50% growth inhibitory concentration (GI50) turned out to be 0.2 µM, net growth stopped (TGI) at 0.5 µM and the CC50 was 2.4 µM. Also, in the assay with A549, it took 0.2 µM to inhibit growth by half (GI50), the concentration for total growth inhibition (TGI) amounted to 0.9 µM and the CC50 was more than 17.2 µM.
